Results on 32 molecules are retold here after ChEMBL document CHEMBL1148382, “Synthesis and structure-activity relationship for a novel class of potent and selective carbamoyl-triazole based inhibitors of hormone sensitive lipase” (J Med Chem, 2004).

The target of test [1] is T1, Acetylcholinesterase (Homo sapiens, UniProt P22303). The test can be described thus: Inhibitory concentration against acetylcholinesterase.
In test [2] the target is Lipoprotein lipase (Bos taurus) (UniProt P11151). The test can be described thus: Compound was tested to inhibit lipoprotein lipase (LPL).
In a further test the target is Cholinesterase (Homo sapiens, UniProt P06276). Nature of the test: Inhibitory concentration against butyrylcholinesterase.
Test [3] addresses T2, Hepatic triacylglycerol lipase (Homo sapiens, UniProt P11150).
T2 sequence (P11150 whole entry): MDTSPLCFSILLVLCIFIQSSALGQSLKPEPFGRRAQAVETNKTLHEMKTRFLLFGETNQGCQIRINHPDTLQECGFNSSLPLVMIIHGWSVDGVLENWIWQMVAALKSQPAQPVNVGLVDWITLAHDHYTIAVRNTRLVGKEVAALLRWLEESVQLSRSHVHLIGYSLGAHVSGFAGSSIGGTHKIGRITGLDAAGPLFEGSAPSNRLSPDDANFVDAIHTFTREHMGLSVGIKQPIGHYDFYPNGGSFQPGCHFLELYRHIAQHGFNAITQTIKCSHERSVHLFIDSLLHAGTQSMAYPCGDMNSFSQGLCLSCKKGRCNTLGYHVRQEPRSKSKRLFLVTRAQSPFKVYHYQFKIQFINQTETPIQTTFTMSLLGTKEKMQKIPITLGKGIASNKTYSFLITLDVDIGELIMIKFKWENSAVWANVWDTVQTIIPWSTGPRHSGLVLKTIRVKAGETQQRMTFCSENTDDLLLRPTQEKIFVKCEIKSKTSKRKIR
The test can be described thus: Compound was tested to inhibit hepatic lipase (HL). Put shortly: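 Emulsion assay with a fluorochrome (NBD)-labeled triacylglyceride in phosphatidylcholine/phosphatidylinositol 3:1 micelles, diluted in PED-BSA buffer pH 7.0. HL (1 μg/mL) and inhibitor in DOC buffer (10 mM TRIS-HCl pH 8.5, 5 mM deoxycholate) preincubated 70 min at 25 °C, then added with NaCl and TRIS pH 8.5. Fluorescence (ex 450/em 545 nm) read at 0 and 120 min, 37 °C. Inhibitor top concentration 100 μM, six 5-fold dilutions, duplicates; sigmoidal variable-slope IC50 fit.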

In another test the target is T3, Hormone-sensitive lipase (Homo sapiens, UniProt Q05469).
T3 sequence (Q05469 whole entry): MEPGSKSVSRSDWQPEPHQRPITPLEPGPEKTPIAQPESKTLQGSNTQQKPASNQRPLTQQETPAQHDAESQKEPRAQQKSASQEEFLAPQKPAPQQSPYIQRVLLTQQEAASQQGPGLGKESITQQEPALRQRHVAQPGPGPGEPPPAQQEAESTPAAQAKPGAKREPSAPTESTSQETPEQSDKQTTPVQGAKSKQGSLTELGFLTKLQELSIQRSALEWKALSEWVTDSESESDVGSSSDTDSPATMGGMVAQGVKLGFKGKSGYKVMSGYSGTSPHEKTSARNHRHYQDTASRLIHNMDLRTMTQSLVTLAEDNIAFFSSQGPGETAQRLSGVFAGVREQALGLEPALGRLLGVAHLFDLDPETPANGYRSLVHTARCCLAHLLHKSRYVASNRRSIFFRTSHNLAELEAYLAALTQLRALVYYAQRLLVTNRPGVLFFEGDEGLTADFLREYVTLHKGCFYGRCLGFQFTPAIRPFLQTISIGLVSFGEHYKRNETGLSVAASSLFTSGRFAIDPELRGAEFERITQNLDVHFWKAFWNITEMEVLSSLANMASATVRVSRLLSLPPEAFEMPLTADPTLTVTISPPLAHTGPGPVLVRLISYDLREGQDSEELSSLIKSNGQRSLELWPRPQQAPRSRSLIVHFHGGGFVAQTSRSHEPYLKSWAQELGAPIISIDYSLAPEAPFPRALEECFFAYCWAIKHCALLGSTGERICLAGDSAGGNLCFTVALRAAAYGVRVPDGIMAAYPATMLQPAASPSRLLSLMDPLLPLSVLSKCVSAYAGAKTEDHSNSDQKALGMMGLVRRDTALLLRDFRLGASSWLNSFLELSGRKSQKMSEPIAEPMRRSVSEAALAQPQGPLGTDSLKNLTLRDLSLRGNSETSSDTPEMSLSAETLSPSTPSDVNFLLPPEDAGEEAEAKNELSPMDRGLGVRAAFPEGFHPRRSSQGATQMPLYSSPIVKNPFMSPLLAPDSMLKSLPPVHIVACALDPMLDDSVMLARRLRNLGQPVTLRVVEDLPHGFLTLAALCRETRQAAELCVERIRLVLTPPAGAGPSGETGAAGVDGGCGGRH
The test can be described thus: Inhibition of hormone sensitive lipase (HSL).

The target of test [4] is T4, Pancreatic triacylglycerol lipase (Homo sapiens, UniProt P16233).
T4 sequence (P16233 whole entry): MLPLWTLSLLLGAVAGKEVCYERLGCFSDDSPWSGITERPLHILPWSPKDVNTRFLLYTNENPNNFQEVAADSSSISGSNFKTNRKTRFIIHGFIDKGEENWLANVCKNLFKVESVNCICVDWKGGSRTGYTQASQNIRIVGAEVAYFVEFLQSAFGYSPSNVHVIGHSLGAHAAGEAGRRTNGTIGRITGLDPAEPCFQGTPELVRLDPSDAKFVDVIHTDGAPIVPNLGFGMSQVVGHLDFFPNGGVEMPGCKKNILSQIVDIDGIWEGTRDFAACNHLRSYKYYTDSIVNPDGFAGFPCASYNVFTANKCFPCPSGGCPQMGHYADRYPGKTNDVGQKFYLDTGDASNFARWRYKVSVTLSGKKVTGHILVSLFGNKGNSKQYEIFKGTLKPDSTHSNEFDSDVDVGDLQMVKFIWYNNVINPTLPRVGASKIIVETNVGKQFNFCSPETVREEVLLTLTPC
Nature of the test: Compound was tested to inhibit pancreatic lipase (PL). Put shortly:
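PL (1 μg/mL) plus colipase (5 μg/mL) preincubated with inhibitor 40 min at 25 °C. Then combined with TRIS buffer pH 8.0 (NaCl, 1 mM NaTDC) and labeled triacylglyceride emulsion prepared in TRIS pH 8.0 with 8 mM NaTDC, 0.3 M NaCl, 2 mM CaCl2. Fluorescence (ex 450/em 545 nm) read at 0 and 60 min, 37 °C. Six concentrations from 100 μM in 5-fold steps, duplicates; sigmoidal IC50 fit.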

Test [5] has as its target T1, Acetylcholinesterase. Nature of the test: Inhibitory concentration against acetylcholinesterase; non classical inhibitor, maximum HSL inhibition of […]%.

Some results are limits rather than exact numbers.

T1 sequence (P22303 whole entry): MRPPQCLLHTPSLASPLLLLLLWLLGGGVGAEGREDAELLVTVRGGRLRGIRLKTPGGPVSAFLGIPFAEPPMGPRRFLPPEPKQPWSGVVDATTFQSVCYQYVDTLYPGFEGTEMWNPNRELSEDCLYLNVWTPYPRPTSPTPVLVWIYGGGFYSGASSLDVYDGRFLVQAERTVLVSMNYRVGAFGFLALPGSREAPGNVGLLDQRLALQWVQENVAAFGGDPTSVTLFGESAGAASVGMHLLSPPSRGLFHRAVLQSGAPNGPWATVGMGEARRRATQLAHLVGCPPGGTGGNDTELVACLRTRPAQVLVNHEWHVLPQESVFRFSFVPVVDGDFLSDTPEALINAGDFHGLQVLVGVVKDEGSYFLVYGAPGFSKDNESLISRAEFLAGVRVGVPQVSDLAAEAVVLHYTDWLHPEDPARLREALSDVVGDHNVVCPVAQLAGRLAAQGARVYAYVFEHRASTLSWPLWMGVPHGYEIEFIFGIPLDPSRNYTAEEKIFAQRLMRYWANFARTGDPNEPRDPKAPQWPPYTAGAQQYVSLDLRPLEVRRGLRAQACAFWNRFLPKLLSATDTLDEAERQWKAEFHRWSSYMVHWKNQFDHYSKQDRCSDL
Lipoprotein lipase (Bos taurus), sequence (P11151 whole entry, looked up): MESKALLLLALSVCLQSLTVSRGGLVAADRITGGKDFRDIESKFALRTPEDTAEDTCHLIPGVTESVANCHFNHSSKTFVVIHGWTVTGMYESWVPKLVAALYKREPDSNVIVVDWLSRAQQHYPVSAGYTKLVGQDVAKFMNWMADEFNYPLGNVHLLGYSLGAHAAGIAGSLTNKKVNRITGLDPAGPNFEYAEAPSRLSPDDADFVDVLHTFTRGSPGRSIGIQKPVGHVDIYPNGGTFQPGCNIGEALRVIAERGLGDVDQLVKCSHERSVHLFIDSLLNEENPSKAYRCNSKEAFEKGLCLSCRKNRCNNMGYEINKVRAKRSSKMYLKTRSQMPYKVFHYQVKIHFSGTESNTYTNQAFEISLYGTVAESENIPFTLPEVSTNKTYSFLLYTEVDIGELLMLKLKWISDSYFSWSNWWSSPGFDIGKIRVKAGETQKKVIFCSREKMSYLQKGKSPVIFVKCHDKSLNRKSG
Cholinesterase, sequence (P06276 whole entry): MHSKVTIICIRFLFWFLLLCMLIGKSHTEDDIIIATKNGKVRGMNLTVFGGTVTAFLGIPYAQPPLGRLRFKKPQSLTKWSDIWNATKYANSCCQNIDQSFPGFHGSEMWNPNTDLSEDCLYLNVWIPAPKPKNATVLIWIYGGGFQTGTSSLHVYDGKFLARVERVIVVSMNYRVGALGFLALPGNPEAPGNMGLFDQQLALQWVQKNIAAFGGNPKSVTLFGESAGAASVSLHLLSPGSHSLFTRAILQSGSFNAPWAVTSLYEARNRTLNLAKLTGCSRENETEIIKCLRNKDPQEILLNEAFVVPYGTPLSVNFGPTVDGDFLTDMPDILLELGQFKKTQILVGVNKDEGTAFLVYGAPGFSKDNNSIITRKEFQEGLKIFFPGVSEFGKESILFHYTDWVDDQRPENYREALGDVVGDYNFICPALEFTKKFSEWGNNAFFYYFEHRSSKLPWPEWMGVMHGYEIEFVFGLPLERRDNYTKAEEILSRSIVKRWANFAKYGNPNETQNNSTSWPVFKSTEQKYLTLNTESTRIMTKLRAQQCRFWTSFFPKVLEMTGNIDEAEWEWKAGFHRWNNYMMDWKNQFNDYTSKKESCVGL

A word on the IC50: it is the concentration that gives 50% inhibition. A high value points to lower potency. For `Cc1c(C(C)C)c(=O)on1C(=O)N1CCC[C@H](C)C1`, the IC50 against Acetylcholinesterase [1] was 17000 nM; in test [2], above 50000 nM; at Cholinesterase, above 50000 nM; in test [3] it was above 50000 nM; against Hormone-sensitive lipase, 170 nM; in test [4], above 50000 nM.
Take `CSc1nc(-c2ccc(Cl)cc2)nn1C(=O)N(C)C`: the values for the IC50 on Acetylcholinesterase [1], at Cholinesterase and against Hormone-sensitive lipase were 100 nM, below 10 nM and 20 nM, respectively.
For `CSc1nc(-c2ccc(C)cc2)nn1C(=O)N(C)c1ccccc1`, the IC50 against Acetylcholinesterase [1] is 2400 nM; on Hormone-sensitive lipase, 100 nM.
On to `CSc1nc(-c2ccc(OC(F)(F)F)cc2)nn1C(=O)N(C)C`, for which the IC50 amounted to 800 nM at Acetylcholinesterase [1], 200 nM against Cholinesterase and 100 nM against Hormone-sensitive lipase.
The corresponding values for `O=C(N1CCCCC1)n1nc(-c2ccc(Cl)cc2)nc1SCC(F)(F)F` are 300 nM, 1000 nM and 400 nM.
As to `CSc1nc(-c2ccc(Cl)cc2)nn1C(=O)N1CCOCC1`, the IC50 was above 50000 nM against Acetylcholinesterase [1], 14000 nM at Cholinesterase and 2000 nM at Hormone-sensitive lipase.
In the case of `CSc1nc(-c2ccc(Cl)cc2)nn1C(=O)N1CCCCC1`, the IC50 at Acetylcholinesterase [1] worked out at 26 nM; against Cholinesterase, 900 nM; at Hormone-sensitive lipase it was 100 nM.
For the molecule `CSc1nc(-c2ccc(C)cc2)nn1C(=O)N1CCOCC1`, the IC50 against Acetylcholinesterase [1] is above 50000 nM; on Cholinesterase it was 2000 nM; against Hormone-sensitive lipase, 4000 nM.
On to `CSc1nc(-c2ccc(OC(F)(F)F)cc2)nn1C(=O)N(C)c1ccccc1`, for which the IC50 on Acetylcholinesterase [1] is above 50000 nM; in test [2], above 50000 nM; on Cholinesterase, above 50000 nM; in test [3] it was above 50000 nM; against Hormone-sensitive lipase it was 250 nM; in test [4] it was above 50000 nM.
For `Cc1ccc(-c2nc(SCC(F)(F)F)n(C(=O)N(C)C)n2)cc1`, the IC50 at Acetylcholinesterase [1] was found to be 200 nM; against Cholinesterase, 460 nM; on Hormone-sensitive lipase, 600 nM.
For `CSc1nc(-c2ccc(Cl)cc2)nn1C(=O)N(C)c1ccccc1`, the results for the IC50 against Acetylcholinesterase [1] and on Hormone-sensitive lipase were 1400 nM and 160 nM, respectively.
As to `CN(C(=O)n1nc(-c2ccc(Cl)cc2)nc1SCC(F)(F)F)c1ccccc1`, the IC50 is above 50000 nM at Acetylcholinesterase [1]; above 50000 nM in test [2]; above 50000 nM against Cholinesterase; above 50000 nM in test [3]; 170 nM at Hormone-sensitive lipase; above 50000 nM in test [4].
Consider `CSc1nc(-c2ccc(C)cc2)nn1C(=O)N(C)C`, for which the IC50 against Acetylcholinesterase [1] came to 800 nM; at Cholinesterase, 200 nM; on Hormone-sensitive lipase it was 30 nM.
Regarding `CCCCCCSc1nc(-c2ccc(Cl)cc2)nn1C(=O)N(C)c1ccccc1`, the figures for the IC50 against Acetylcholinesterase [1] and on Hormone-sensitive lipase were above 50000 nM and 400 nM, respectively.
Turning to `CCOc1nn(-c2cccc(OCc3ccccc3)c2)c(=O)o1`, the IC50 is 750 nM on Acetylcholinesterase [1]; above 10000 nM in test [2]; 920 nM against Cholinesterase; 15000 nM in test [3]; 1100 nM on Hormone-sensitive lipase; above 10000 nM in test [4].
On to `O=C(N1CCOCC1)n1nc(-c2ccc(Cl)cc2)nc1SCC(F)(F)F`, for which the IC50 on Acetylcholinesterase [1] was above 50000 nM; against Cholinesterase it was above 50000 nM; on Hormone-sensitive lipase, 9000 nM.
Take `CCCSc1nc(-c2ccc(Cl)cc2)nn1C(=O)N(C)C`: the IC50 worked out at 300 nM on Acetylcholinesterase [1], 100 nM against Cholinesterase and 60 nM on Hormone-sensitive lipase.
For `CCSc1nc(-c2ccc(OC)cc2)nn1C(=O)N(C)c1ccccc1`, the IC50 against Acetylcholinesterase [1] came out at 1100 nM; against Hormone-sensitive lipase, 300 nM.
As for `CSc1nc(-c2ccc3ccccc3c2)nn1C(=O)N(C)C`, the figures for the concentration for half-maximal inhibition (IC50) against Acetylcholinesterase [1], on Cholinesterase and on Hormone-sensitive lipase were 50 nM, 130 nM and 2000 nM, respectively.
With `CN(C(=O)n1nc(-c2ccc(Cl)cc2)nc1SCC1CC1)c1ccccc1`, the results for the IC50 at Hormone-sensitive lipase and against Acetylcholinesterase [5] were 62 nM and “Non classical inhibitor”, respectively.
As for `CCCCCCSc1nc(-c2ccc(Cl)cc2)nn1C(=O)N1CCCCC1`, the IC50 is below 10 nM on Acetylcholinesterase [1], above 50000 nM on Cholinesterase and above 50000 nM at Hormone-sensitive lipase.
On to `CCCCCCSc1nc(-c2ccc(C)cc2)nn1C(=O)N(C)C`, for which the IC50 against Acetylcholinesterase [1] is 200 nM; on Cholinesterase, 300 nM; against Hormone-sensitive lipase, above 50000 nM.
The corresponding values for `O=C(N1CCCCC1)n1nc(-c2ccc(Cl)cc2)nc1SCC1CC1` are 100 nM, 900 nM and 200 nM.
For `CCSc1nc(-c2ccc(Cl)cc2)nn1C(=O)N(C)C` the same measures were 56 nM, 50 nM and 210 nM.
Take `COc1ccc(-c2nc(SC)n(C(=O)N(C)C)n2)cc1`: the IC50 worked out at 800 nM against Acetylcholinesterase [1], 410 nM at Cholinesterase and 900 nM against Hormone-sensitive lipase.
Turning to `CCCCCCSc1nc(-c2ccc(C)cc2)nn1C(=O)N(C)c1ccccc1`, the IC50 is above 50000 nM on Acetylcholinesterase [1] and 700 nM against Hormone-sensitive lipase.
Turning to `CCCCCCSc1nc(-c2ccc(Cl)cc2)nn1C(=O)N1CCOCC1`, the IC50 against Acetylcholinesterase [1], against Cholinesterase and at Hormone-sensitive lipase was above 50000 nM each time.
Regarding `CSc1nc(-c2ccc(C(F)(F)F)cc2)nn1C(=O)N(C)C`, the IC50 on Acetylcholinesterase [1] was 500 nM; against Cholinesterase it was 100 nM; against Hormone-sensitive lipase, 100 nM.
For the molecule `CSc1nc(-c2ccc(-c3ccccc3)cc2)nn1C(=O)N(C)C`, the IC50 against Acetylcholinesterase [1] was found to be 560 nM; at Cholinesterase, 230 nM; against Hormone-sensitive lipase, 1500 nM.
In the case of `COc1nn(-c2ccc(NC(=O)c3ccc(C(C)(C)C)cc3)cc2)c(=O)o1`, the IC50 against Acetylcholinesterase [1] was above 50000 nM; in test [2], 200 nM; against Cholinesterase, above 50000 nM; in test [3], 1800 nM; against Hormone-sensitive lipase, 23 nM; in test [4], above 10000 nM.
In the case of `CSc1nc(/C=C/c2ccccc2)nn1C(=O)N(C)C`, the IC50 against Acetylcholinesterase [1] is below 10 nM; at Cholinesterase it was 370 nM; against Hormone-sensitive lipase, above 50000 nM.
For `CCSc1nc(-c2ccc(OC)cc2)nn1C(=O)N1CCOCC1` the same measures were above 50000 nM, 4000 nM and 9000 nM.
